Data reported in PubChem BioAssay AID623975 (Vanderbilt High Throughput Screening Facility, 2012).
pEC50: −log10 of the molar value.

Biological target: G protein-activated inward rectifier potassium channel 4 (Homo sapiens) + G protein-activated inward rectifier potassium channel 1 (Homo sapiens) (UniProt P48544+P48549)
Experiment: GIRK1/4 channel activators, Tl+ flux, dose response, cell-based, HEK-293 hGIRK1/4, thallium flux, FluoZin-2, concentration-response (AID 623975)
Conditions: HEK-293 hGIRK1/4, thallium flux FluoZin-2 fluorescence
In short: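 System – HEK-293 line stably expressing hGIRK1/4 · Probe or stimulus – thallium plus EC20 glutamate · Timing – dye loading ~60 min at room temperature, compound 4 min · Technique – FluoZin-2 thallium-flux fluorescence · Measure – Vehicle-corrected slope as % of MPD, logistic potency fit · Control set – vehicle baseline, 80 mM MPD maximum · Replication – triplicate wells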

Sequence of G protein-activated inward rectifier potassium channel 4 (Homo sapiens) + G protein-activated inward rectifier potassium channel 1 (Homo sapiens) (P48544 whole entry, looked up): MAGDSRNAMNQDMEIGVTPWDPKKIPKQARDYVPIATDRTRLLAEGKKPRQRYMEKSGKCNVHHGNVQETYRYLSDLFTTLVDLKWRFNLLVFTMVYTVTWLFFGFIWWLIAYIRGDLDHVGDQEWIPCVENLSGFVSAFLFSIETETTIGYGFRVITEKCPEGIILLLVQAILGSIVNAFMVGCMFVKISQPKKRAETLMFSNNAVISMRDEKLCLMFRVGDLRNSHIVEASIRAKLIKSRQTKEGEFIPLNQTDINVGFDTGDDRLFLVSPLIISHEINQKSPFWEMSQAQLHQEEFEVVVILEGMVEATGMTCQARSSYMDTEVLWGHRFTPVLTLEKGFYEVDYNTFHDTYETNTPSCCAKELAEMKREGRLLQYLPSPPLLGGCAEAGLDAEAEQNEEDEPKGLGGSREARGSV
Sequence of G protein-activated inward rectifier potassium channel 4 (Homo sapiens) + G protein-activated inward rectifier potassium channel 1 (Homo sapiens) (P48549 whole entry, looked up): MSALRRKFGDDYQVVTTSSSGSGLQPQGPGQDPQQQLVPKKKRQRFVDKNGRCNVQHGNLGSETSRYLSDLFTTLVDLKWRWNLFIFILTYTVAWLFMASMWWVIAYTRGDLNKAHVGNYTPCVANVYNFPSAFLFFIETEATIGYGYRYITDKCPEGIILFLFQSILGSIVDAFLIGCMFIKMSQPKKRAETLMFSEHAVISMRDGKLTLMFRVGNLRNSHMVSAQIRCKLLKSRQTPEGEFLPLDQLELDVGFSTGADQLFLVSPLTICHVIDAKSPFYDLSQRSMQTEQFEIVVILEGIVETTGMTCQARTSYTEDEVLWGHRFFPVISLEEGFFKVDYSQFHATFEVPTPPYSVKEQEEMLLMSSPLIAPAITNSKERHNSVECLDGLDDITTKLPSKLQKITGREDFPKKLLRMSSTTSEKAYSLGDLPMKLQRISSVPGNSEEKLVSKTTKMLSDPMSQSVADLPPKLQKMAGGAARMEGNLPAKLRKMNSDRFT

pEC50: 5.95
Structure (SMILES): Cc1cc(NC(=O)Nc2ccc(F)c(F)c2)n(-c2ccccc2)n1
